Tests used:
Format in all cases: functional
[1] = Growth inhibition of human KM12 cells at 10 uM after 48 hrs by SRB assay relative to control; settings: KM12, 48 h, read-out: GI
In short: (§1)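 NCI 60-cell-line panel, nine tumor subpanels; compounds tested at a single dose of 10 μM in the primary screen.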

[2] = Growth inhibition of human IGROV1 cells at 10 uM after 48 hrs by SRB assay relative to control; settings: IGROV-1, 48 h, read-out: GI; in short: as §1
[3] = Growth inhibition of human Caki1 cells at 10 uM after 48 hrs by SRB assay relative to control; settings: CAKI-1, 48 h, read-out: GI; in short: as §1
[4] = Growth inhibition of human A549 cells at 10 uM after 48 hrs by SRB assay relative to control; settings: A549, 48 h, read-out: GI; in short: as §1
[5] = Growth inhibition of human SR cells at 10 uM after 48 hrs by SRB assay relative to control; settings: read-out: GI
In short: (§2)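 Primary screen across the full NCI 60 human tumour cell line panel, which covers nine tumour subpanels. A single dose of 10 μM was applied to each line, and growth was recorded for each cell line.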

[6] = Growth inhibition of human OVCAR5 cells at 10 uM after 48 hrs by SRB assay relative to control; settings: OVCAR-5, 48 h, read-out: GI; in short: as §1
[7] = Growth inhibition of human HOP92 cells at 10 uM after 48 hrs by SRB assay relative to control; settings: HOP-92, 48 h, read-out: GI; in short: as §1
Cancer cell lines [8] = experiment: Potency index, ratio of 5-fluorouracil GI50 to compound GI50 for human renal cancer cells
In short: (§3)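 GI50 for each cell line came from NCI panel testing over a 5-log dose range, with 5-fluorouracil tested alongside as the reference drug. The index relates the 5-fluorouracil GI50 to the compound GI50 within each tumour subpanel.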

[9] = Growth inhibition of human NCI-H460 cells at 10 uM after 48 hrs by SRB assay relative to control; settings: NCI-H460, 48 h, read-out: GI; in short: as §1
[10] = Growth inhibition of human HCT116 cells at 10 uM after 48 hrs by SRB assay relative to control; settings: HCT-116, 48 h, read-out: GI; in short: as §1
[11] = Growth inhibition of human 786-0 cells at 10 uM after 48 hrs by SRB assay relative to control; settings: 786-0, 48 h, read-out: GI; in short: as §1
[12] = Growth inhibition of human SK-MEL-2 cells at 10 uM after 48 hrs by SRB assay relative to control; settings: SK-MEL-2, 48 h, read-out: GI; in short: as §2
[13] = Growth inhibition of human SK-MEL-28 cells at 10 uM after 48 hrs by SRB assay relative to control; settings: SK-MEL-28, 48 h, read-out: GI; in short: as §2
[14] = Growth inhibition of human UACC257 cells at 10 uM after 48 hrs by SRB assay relative to control; settings: UACC-257, 48 h, read-out: GI; in short: as §2
[15] = Growth inhibition of human HCC2998 cells at 10 uM after 48 hrs by SRB assay relative to control; settings: HCC 2998, 48 h, read-out: GI; in short: as §1
[16] = Growth inhibition of human MALME-3M cells at 10 uM after 48 hrs by SRB assay relative to control; settings: read-out: GI; in short: as §1
[17] = Growth inhibition of human BT549 cells at 10 uM after 48 hrs by SRB assay relative to control; settings: BT-549, 48 h, read-out: GI; in short: as §1
Cancer cell lines [18] = experiment: Potency index, ratio of 5-fluorouracil GI50 to compound GI50 for human non-small cell lung cancer cells; in short: as §3
[19] = Growth inhibition of human HOP62 cells at 10 uM after 48 hrs by SRB assay relative to control; settings: HOP-62, 48 h, read-out: GI; in short: as §1
[20] = Growth inhibition of human A498 cells at 10 uM after 48 hrs by SRB assay relative to control; settings: A498, 48 h, read-out: GI; in short: as §1
[21] = Growth inhibition of human ACHN cells at 10 uM after 48 hrs by SRB assay relative to control; settings: read-out: GI; in short: as §1
Melanoma cell = experiment: Potency index, ratio of 5-fluorouracil GI50 to compound GI50 for human melanoma cells; in short: as §3
[22] = Growth inhibition of human CNS cancer cells after 48 hrs by SRB assay; settings: Cancer cell lines
In short: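 Five-log dose range against NCI tumor cell lines, monitoring GI50, TGI and LC50 for each cell line; MG-MID values derived across the panel; 5-fluorouracil positive control.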

Cancer cell lines [23] = experiment: Potency index, ratio of 5-fluorouracil GI50 to compound GI50 for human CNS cancer cells; in short: as §3
[24] = Growth inhibition of human HT-29 cells at 10 uM after 48 hrs by SRB assay relative to control; settings: HT-29, 48 h, read-out: GI; in short: as §1
[25] = Growth inhibition of human ovarian cancer cells after 48 hrs by SRB assay; settings: Cancer cell lines
In short: (§4)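 Follow-up NCI panel testing over a 5-log dose range for each cell line. GI50, TGI and LC50 were monitored, with 5-fluorouracil run as the positive control. Values are grouped by tumour subpanel.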

[26] = Growth inhibition of human RPMI8226 cells at 10 uM after 48 hrs by SRB assay relative to control; settings: RPMI-8226, 48 h, read-out: GI; in short: as §1
[27] = Growth inhibition of human PC3 cells at 10 uM after 48 hrs by SRB assay relative to control; settings: PC-3, 48 h, read-out: GI; in short: as §1
[28] = Growth inhibition of human SN12C cells at 10 uM after 48 hrs by SRB assay relative to control; settings: read-out: GI; in short: as §2
[29] = Growth inhibition of human colon cancer cells after 48 hrs by SRB assay; settings: Cancer cell lines; in short: as §4
[30] = Growth inhibition of human SW620 cells at 10 uM after 48 hrs by SRB assay relative to control; settings: SW-620, 48 h, read-out: GI; in short: as §2
[31] = Growth inhibition of human UO31 cells at 10 uM after 48 hrs by SRB assay relative to control; settings: UO-31, 48 h, read-out: GI; in short: as §2
[32] = Growth inhibition of human HCT15 cells at 10 uM after 48 hrs by SRB assay relative to control; settings: HCT-15, 48 h, read-out: GI; in short: as §1
[33] = Growth inhibition of human M14 cells at 10 uM after 48 hrs by SRB assay relative to control; settings: M14, 48 h, read-out: GI; in short: as §1
[34] = Growth inhibition of human melanoma cells after 48 hrs by SRB assay; settings: Melanoma cell; in short: as §4

For `COc1cc(CSc2nc3ccc(C)cc3c(=O)n2Cc2ccccc2)cc(OC)c1OC`, the inhibition of growth at 10 µM [1] was 74.7%, the inhibition of growth at 10 µM [2] was 75.7% and the inhibition of growth at 10 µM [3] was 71.3%. It also gave an inhibition of growth at 10 µM [4] of 60%, an inhibition of growth at 10 µM [5] of 82% and an inhibition of growth at 10 µM [6] of 54.7%. For the same compound, the inhibition of growth at 10 µM [7] was 43.4%, the RatioGI50 (Cancer cell lines [8]) was 10 and the inhibition of growth at 10 µM [9] was 82.3%. For the same compound, the inhibition of growth at 10 µM [10] was 74.9%, the inhibition of growth at 10 µM [11] was 53.2% and the inhibition of growth at 10 µM [12] was 99.1%. For the same compound, the inhibition of growth at 10 µM [13] was 48%, the inhibition of growth at 10 µM [14] was 52.6% and the inhibition of growth at 10 µM [15] was 57%. The inhibition of growth at 10 µM [16] was 70%, the inhibition of growth at 10 µM [17] was 65.2% and the RatioGI50 (Cancer cell lines [18]) was 10. The inhibition of growth at 10 µM [19] was 60%, the inhibition of growth at 10 µM [20] was 93% and the inhibition of growth at 10 µM [21] was 53.3%. It also gave a RatioGI50 (Melanoma cell) of 10, a GI50 [22] of 3.5 µM and an LC50 (lethal concentration, 50% net cell kill) [22] of 81.9 µM. The TGI [22] was 46.7 µM, the RatioGI50 (Cancer cell lines [23]) was 10 and the inhibition of growth at 10 µM [24] was 89.5%. It also gave a GI50 [25] of 3.3 µM, an LC50 (50% lethal concentration) [25] of 92.7 µM and a TGI [25] of 57.6 µM. For the same compound, the inhibition of growth at 10 µM [26] was 46%, the inhibition of growth at 10 µM [27] was 54.1% and the inhibition of growth at 10 µM [28] was 60%. The GI50 [29] was 1600 nM, the LC50 [29] was 87.1 µM and the TGI [29] was 76.1 µM. It also gave an inhibition of growth at 10 µM [30] of 74.2%, an inhibition of growth at 10 µM [31] of 68% and an inhibition of growth at 10 µM [32] of 70.8%. The inhibition of growth at 10 µM [33] was 64.4%, the GI50 [34] was 3.2 µM and the LC50 [34] was over 100 µM. For the same compound, the TGI [34] was 58.4 µM.

With `COc1cc(CSc2nc3ccc(C)cc3c(=O)n2-c2ccccc2)cc(OC)c1OC` the inhibition of growth at 10 µM [1] was 74.7%, the inhibition of growth at 10 µM [2] was 66.8% and the inhibition of growth at 10 µM [3] was 72.4%. It also gave an inhibition of growth at 10 µM [4] of 60.7%, an inhibition of growth at 10 µM [5] of 79.7% and an inhibition of growth at 10 µM [6] of 53.6%. It also gave an inhibition of growth at 10 µM [7] of 32.1%, a RatioGI50 (Cancer cell lines [8]) of 10 and an inhibition of growth at 10 µM [9] of 79.8%. It also gave an inhibition of growth at 10 µM [10] of 73.4%, an inhibition of growth at 10 µM [11] of 62.4% and an inhibition of growth at 10 µM [12] of 85.3%. The inhibition of growth at 10 µM [13] was 47.9%, the inhibition of growth at 10 µM [14] was 49.8% and the inhibition of growth at 10 µM [15] was 50.3%. For the same compound, the inhibition of growth at 10 µM [16] was 57.6%, the inhibition of growth at 10 µM [17] was 80.4% and the RatioGI50 (Cancer cell lines [18]) was 10. The inhibition of growth at 10 µM [19] was 62.2%, the inhibition of growth at 10 µM [20] was 84% and the inhibition of growth at 10 µM [21] was 55.3%. For the same compound, the RatioGI50 (Melanoma cell) was 10, the GI50 [22] was 5.4 µM and the LC50 (lethal concentration, 50% net cell kill) [22] was over 100 µM. The TGI [22] was 60.9 µM, the RatioGI50 (Cancer cell lines [23]) was 10 and the inhibition of growth at 10 µM [24] was 85.7%. For the same compound, the GI50 [25] was 4 µM, the LC50 (50% lethal concentration) [25] was over 100 µM and the TGI [25] was 84.6 µM. The inhibition of growth at 10 µM [26] was 45.1%, the inhibition of growth at 10 µM [27] was 51% and the inhibition of growth at 10 µM [28] was 63%. It also gave a GI50 [29] of 1300 nM, an LC50 [29] of over 100 µM and a TGI [29] of 86.3 µM. For the same compound, the inhibition of growth at 10 µM [30] was 70.3%, the inhibition of growth at 10 µM [31] was 75.9% and the inhibition of growth at 10 µM [32] was 69.9%. It also gave an inhibition of growth at 10 µM [33] of 82.8%, a GI50 [34] of 3.9 µM and an LC50 [34] of over 100 µM. For the same compound, the TGI [34] was 82.2 µM.
